# From ChEMBL document CHEMBL1153747, “Synthesis and inhibitory activity against human monoamine oxidase of N1-thiocarbamoyl-3,5-di(hetero)aryl-4,5-dihydro-(1H)-pyrazole derivatives” (Eur J Med Chem, 2010)
# Legend:
# Homo sapiens = organism: Homo sapiens; experiment: Selectivity, ratio of IC50 for human recombinant MAOA to human recombinant MAOB
# [1] = target: T1, Amine oxidase [flavin-containing] A (Homo sapiens, UniProt P21397); experiment: Inhibition of human recombinant MAOA
# T1 sequence (P21397 whole entry): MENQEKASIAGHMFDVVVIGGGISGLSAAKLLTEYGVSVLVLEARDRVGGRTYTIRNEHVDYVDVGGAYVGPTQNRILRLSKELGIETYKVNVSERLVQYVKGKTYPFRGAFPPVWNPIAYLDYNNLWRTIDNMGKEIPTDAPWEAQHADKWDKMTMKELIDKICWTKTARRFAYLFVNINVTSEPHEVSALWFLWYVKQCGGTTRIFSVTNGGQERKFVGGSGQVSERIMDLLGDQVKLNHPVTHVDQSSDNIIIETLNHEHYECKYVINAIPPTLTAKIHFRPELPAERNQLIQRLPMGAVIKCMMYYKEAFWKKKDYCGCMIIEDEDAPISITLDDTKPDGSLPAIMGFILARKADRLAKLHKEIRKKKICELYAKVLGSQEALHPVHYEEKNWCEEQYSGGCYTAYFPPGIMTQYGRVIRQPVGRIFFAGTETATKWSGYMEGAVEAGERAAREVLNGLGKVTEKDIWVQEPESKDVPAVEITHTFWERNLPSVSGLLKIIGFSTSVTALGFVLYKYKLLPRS
# [2] = target: T2, Amine oxidase [flavin-containing] B (Homo sapiens, UniProt P27338)
# T2 sequence (P27338 whole entry): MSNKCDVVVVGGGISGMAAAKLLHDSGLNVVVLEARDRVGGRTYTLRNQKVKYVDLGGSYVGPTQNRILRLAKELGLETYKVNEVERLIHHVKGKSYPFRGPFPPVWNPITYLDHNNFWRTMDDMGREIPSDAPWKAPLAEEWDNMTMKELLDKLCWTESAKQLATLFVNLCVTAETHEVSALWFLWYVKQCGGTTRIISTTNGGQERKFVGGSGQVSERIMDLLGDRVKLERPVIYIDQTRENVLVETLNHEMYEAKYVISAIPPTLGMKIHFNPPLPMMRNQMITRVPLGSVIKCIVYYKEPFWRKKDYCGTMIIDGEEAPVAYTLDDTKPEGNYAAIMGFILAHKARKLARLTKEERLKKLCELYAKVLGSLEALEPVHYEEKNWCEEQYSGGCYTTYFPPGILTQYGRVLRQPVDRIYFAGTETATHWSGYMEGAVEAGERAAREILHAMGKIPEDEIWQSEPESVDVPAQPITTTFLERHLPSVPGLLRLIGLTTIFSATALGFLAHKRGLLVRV
# [3] = target: T2, Amine oxidase [flavin-containing] B; experiment: Inhibition of human recombinant MAOB at 1 mM; conditions: 1000 µM
# Procedure, shortened: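 Recombinant hMAO-A or hMAO-B in microsomes from baculovirus-infected BTI-TN-5B1-4 insect cells, amounts set to oxidize 165 pmol p-tyramine/min in controls. Preincubated with test drug in 0.05 M sodium phosphate pH 7.4, 15 min, 37 °C. Reaction started with Amplex Red, 1 U/mL HRP and 1 mM p-tyramine (final). […] Selectivity = IC50(MAO-A)/IC50(MAO-B).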
SMILES,Ratio IC50 (Homo sapiens),IC50 [1] [µM],IC50 [2] [µM],inhibition (INH) [3]
O=C(NCCN1CCOCC1)c1ccc(Cl)cc1 [MOCLOBEMIDE],–,–,–,Not Active
Cc1ccc(C2CC(c3ccco3)=NN2C(N)=S)cc1 (centres undefined),1.2,65.8,54.5,–
NC(=S)N1N=C(c2ccccc2)CC1c1ccccc1 (centres undefined),> 2.1,–,48.3,–
NC(=S)N1N=C(c2ccccc2)CC1c1ccco1 (centres undefined),1.7,54.7,32.5,–

# More lines, now with the values ahead:
Ratio IC50 (Homo sapiens),IC50 [1] [µM],IC50 [2] [µM],inhibition (INH) [3],SMILES
2.1,70,33.3,–,NC(=S)N1N=C(c2cccs2)CC1c1ccc[nH]1 (centres undefined)
> 1.4,–,69.4,–,NC(=S)N1N=C(c2ccc[nH]2)CC1c1ccco1 (centres undefined)
